According to ChEMBL document CHEMBL2203158, “Fluorescent derivatives of AC-42 to probe bitopic orthosteric/allosteric binding mechanisms on muscarinic M1 receptors” (J Med Chem, 2012):
Active and inactive are the calls of the source. The calls are words filed in the database; no cut-off is given here.

What was measured:
[1] = molecular target: T1, Muscarinic acetylcholine receptor M1 (Homo sapiens, UniProt P11229); type: cell-based, HEK293
T1 sequence (P11229 whole entry): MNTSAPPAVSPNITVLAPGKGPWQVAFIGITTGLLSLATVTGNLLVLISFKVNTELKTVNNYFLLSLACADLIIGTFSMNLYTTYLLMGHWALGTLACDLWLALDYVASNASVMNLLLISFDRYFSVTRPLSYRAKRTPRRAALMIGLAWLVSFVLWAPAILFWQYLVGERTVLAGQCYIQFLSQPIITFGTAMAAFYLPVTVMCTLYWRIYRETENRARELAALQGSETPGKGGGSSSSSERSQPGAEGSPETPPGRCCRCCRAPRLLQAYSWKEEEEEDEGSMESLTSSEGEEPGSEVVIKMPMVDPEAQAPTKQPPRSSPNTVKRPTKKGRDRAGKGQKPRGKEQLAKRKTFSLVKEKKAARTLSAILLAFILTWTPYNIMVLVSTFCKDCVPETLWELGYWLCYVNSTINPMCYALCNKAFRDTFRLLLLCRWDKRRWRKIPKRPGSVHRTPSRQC

[2] = molecular target: T1, Muscarinic acetylcholine receptor M1; assay: Displacement of [3H]NMS from EGFP-fused human M1 receptor N-terminal truncated at 17 residues expressed in HEK293 cells after 22 hrs by liquid scintillation counting; type: cell-based
[3] = molecular target: T2, Muscarinic acetylcholine receptor M1 (Homo sapiens) (UniProt P11229); assay: (§1) Antagonist activity at EGFP-fused human M1 receptor N-terminal truncated at 17 residues expressed in HEK293 cells assessed as inhibition of carbachol induced calcium response by fluorescence assay; type: functional, cell-based
T2 sequence (whole entry): T1 sequence (P11229 whole entry)

[4] = molecular target: T1, Muscarinic acetylcholine receptor M1; assay: as §1; type: functional, cell-based
[5] = molecular target: Muscarinic acetylcholine receptor M3 (Homo sapiens) (UniProt P20309); assay: Antagonist activity at human M3 receptor in HEK293 cells assessed as inhibition of 20 uM carbachol induced calcium response at 10 uM by fluorescence assay; type: functional, cell-based
Muscarinic acetylcholine receptor M3 (Homo sapiens), sequence (P20309 whole entry, looked up): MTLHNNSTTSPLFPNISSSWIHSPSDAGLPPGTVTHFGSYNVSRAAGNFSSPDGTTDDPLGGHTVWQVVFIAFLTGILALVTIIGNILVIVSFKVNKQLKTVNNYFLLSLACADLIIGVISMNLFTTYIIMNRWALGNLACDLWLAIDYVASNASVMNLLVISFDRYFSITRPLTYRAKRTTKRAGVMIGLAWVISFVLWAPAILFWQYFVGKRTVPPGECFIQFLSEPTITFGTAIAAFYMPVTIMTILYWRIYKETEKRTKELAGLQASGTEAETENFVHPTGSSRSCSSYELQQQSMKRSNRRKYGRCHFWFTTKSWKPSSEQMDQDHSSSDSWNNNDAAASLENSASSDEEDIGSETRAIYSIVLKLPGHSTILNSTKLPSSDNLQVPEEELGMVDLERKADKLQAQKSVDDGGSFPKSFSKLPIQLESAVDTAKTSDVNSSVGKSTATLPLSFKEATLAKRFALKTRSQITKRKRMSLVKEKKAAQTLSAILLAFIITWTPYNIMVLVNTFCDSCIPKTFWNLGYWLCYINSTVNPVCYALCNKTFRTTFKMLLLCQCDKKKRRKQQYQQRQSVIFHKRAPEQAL
Method in brief: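 Nontransfected HEK cells (endogenous M3) loaded with 5 μM Indo-1 AM, 45 min, 37 °C, trypsin/EDTA harvested, suspended at 10⁶ cells/mL in Hepes buffer with 1 mg/mL BSA. Calcium read at 37 °C as 400 nm emission (338 nm excitation), peak normalized to 20 μM digitonin maximum.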

[6] = molecular target: T1, Muscarinic acetylcholine receptor M1; assay: Partial agonist activity at EGFP-fused human M1 receptor N-terminal truncated at 11 residues expressed in HEK293 cells assessed as induction of calcium response by fluorescence assay; type: functional, cell-based
Method in brief: (§2)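 Stably transfected HEK293 cells (hygromycin-selected) were loaded with 5 μM Indo-1 AM for 45 min at 37 °C, then suspended at 10⁶ cells/mL in Hepes buffer with BSA. […] EC50 and Emax are mean ± SD of two determinations.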

[7] = molecular target: T1, Muscarinic acetylcholine receptor M1; assay: Partial agonist activity at EGFP-fused human full length M1 receptor expressed in HEK293 cells assessed as induction of calcium response by fluorescence assay; type: functional, cell-based
Method in brief: as §2

[8] = molecular target: T1, Muscarinic acetylcholine receptor M1; assay: Partial agonist activity at human full length M1 receptor expressed in HEK293 cells assessed as induction of calcium response by fluorescence assay; type: functional, cell-based
Method in brief: as §2

[9] = molecular target: T1, Muscarinic acetylcholine receptor M1; assay: Partial agonist activity at EGFP-fused human M1 receptor N-terminal truncated at 17 residues expressed in HEK293 cells assessed as induction of calcium response by fluorescence assay; type: functional, cell-based
Method in brief: as §2

[10] = molecular target: T2, Muscarinic acetylcholine receptor M1 (Homo sapiens); settings: HEK293, 10 uM
[11] = molecular target: T2, Muscarinic acetylcholine receptor M1 (Homo sapiens); settings: HEK293, 200 nM
[12] = molecular target: T2, Muscarinic acetylcholine receptor M1 (Homo sapiens); settings: HEK293, 10 uM; remark: listed apart in the source
[13] = molecular target: T2, Muscarinic acetylcholine receptor M1 (Homo sapiens); assay: Allosteric modulation of EGFP-fused human M1 receptor N-terminal truncated at 17 residues expressed in HEK293 cells after 4 hrs by FRET assay in presence of para-LRB-AC42; type: cell-based
Method in brief: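 EGFP emission was read at 510 nm with excitation at 470 nm. Specific signal was the difference from 20 μM atropine. Kx and α came from an allosteric model fit, with three or more independent runs done in duplicate.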

[14] = molecular target: T2, Muscarinic acetylcholine receptor M1 (Homo sapiens); assay: Partial agonist activity at EGFP-fused human M1 receptor N-terminal truncated at 17 residues expressed in HEK293 cells assessed as inhibition of carbachol induced calcium response at 1 uM by fluorescence assay relative to control; type: functional, cell-based
[15] = molecular target: T2, Muscarinic acetylcholine receptor M1 (Homo sapiens); settings: HEK293
[16] = molecular target: T1, Muscarinic acetylcholine receptor M1; assay: Binding affinity to EGFP-fused human M1 receptor N-terminal truncated at 17 residues expressed in HEK293 cells after 4 hrs by FRET assay; type: cell-based
Method in brief: (§3)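 EGFP emission was read at 510 nm; specific binding is atropine-sensitive fluorescence extinction. Kd, maximal FRET amplitude and Ki/Kx/α come from Hill or competitive/allosteric fits, mean ± SE, n≥3.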

[17] = molecular target: T1, Muscarinic acetylcholine receptor M1; assay: Displacement of [3H]NMS from EGFP-fused human M1 receptor N-terminal truncated at 17 residues expressed in HEK293 cells assessed as reduction of [3H]NMS dissociation rate after 22 hrs by liquid scintillation counting; type: cell-based
[18] = molecular target: T2, Muscarinic acetylcholine receptor M1 (Homo sapiens); assay: Binding affinity to EGFP-fused human M1 receptor N-terminal truncated at 17 residues expressed in HEK293 cells assessed as maximal amplitude after 4 hrs by FRET assay; type: cell-based
Method in brief: as §3

[19] = molecular target: T2, Muscarinic acetylcholine receptor M1 (Homo sapiens); assay: Partial agonist activity at EGFP-fused human M1 receptor N-terminal truncated at 17 residues expressed in HEK293 cells assessed as inhibition of carbachol induced calcium response at […] by fluorescence assay; type: functional, cell-based

Cc1ccccc1C(=O)CCCN1CCC(CCCCCN)CC1
Ki [1]: 1.29 µM
Ki [2]: 1.95 µM
inhibition [3]: Dose-dependent effect
IC50 [4]: 3.7 µM
inhibition [5]: inactive

CCCCC1CCN(CCCC(=O)c2ccccc2C)CC1
EC50 [6]: 0.72 µM
EC50 [7]: 0.21 µM
EC50 [8]: 0.74 µM
Ki [1]: 0.891 µM
Ki [2]: 1.74 µM
EC50 [9]: 0.45 µM
inhibition [10]: inactive
inhibition [11]: inactive
inhibition [12]: inactive

Clc1ccc2c(c1)N=C(N1CCNCC1)c1ccccc1N2 [N-DESMETHYLCLOZAPINE]
pKx [13]: 6.92
Ki [2]: 0.0603 µM

CCN(CC)c1ccc2c(-c3ccc(S(=O)(=O)[O-])cc3S(=O)(=O)NCCCCCC3CCN(CCCC(=O)c4ccccc4C)CC3)c3ccc(=[N+](CC)CC)cc-3oc2c1
Emax [14]: 20%

C#C[C@]1(O)CC[C@H]2[C@@H]3CC[C@H]4Cc5nc6nc7ccccc7n6cc5C[C@]4(C)[C@H]3CC[C@@]21C
pKx [13]: 5.03

COc1cc2c(cc1OC)[C@@]13CCN4CC5=CCO[C@H]6CC(=O)N2[C@H]1[C@H]6[C@H]5C[C@H]43 [BRUCINE]
Ki [1]: 44.7 µM
pKx [15]: 4.59

CCN(CC)c1ccc2c(-c3ccc(S(=O)(=O)NCCCCCC4CCN(CCCC(=O)c5ccccc5C)CC4)cc3S(=O)(=O)[O-])c3ccc(=[N+](CC)CC)cc-3oc2c1
Kd [16]: 0.794 µM
EC50 [17]: 25.1 µM
Ki [2]: 1 µM
inhibition [3]: Dose-dependent effect
IC50 [4]: 0.3 µM
Activity [18]: 26.5%
inhibition [5]: inactive

CCN(CC)c1ccc2c(-c3ccc(S(=O)(=O)O)cc3S(=O)(=O)[O-])c3ccc(=[N+](CC)CC)cc-3oc2c1
Ki [2]: > 1000 µM
Activity [19]: inactive
